26 molecules from ChEMBL document CHEMBL1125411, “Effect of the 7-amino substituent on the inhibitory potency of mechanism-based isocoumarin inhibitors for porcine pancreatic and human neutrophil elastases: a 1.85-A X-ray structure of the complex between porcine pancreatic elastase and 7-[(N-tosylphenylalanyl)amino]-4-chloro-3- methoxyisocoumarin” (J Med Chem, 1992) can be followed below.

The target in test [1] is T1, Neutrophil elastase (Homo sapiens) (UniProt P08246).
T1 sequence (whole entry): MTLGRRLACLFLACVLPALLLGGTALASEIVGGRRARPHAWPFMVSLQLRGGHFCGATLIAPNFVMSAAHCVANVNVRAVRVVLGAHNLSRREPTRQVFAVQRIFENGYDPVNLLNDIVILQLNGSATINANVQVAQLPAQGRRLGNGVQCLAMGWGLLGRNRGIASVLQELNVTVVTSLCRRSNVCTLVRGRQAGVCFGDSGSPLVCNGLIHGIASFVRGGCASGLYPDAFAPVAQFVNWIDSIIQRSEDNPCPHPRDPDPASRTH
Description: Inactivation of human leukocyte (neutrophil) elastase (HLE)(HNE) as rate constant. It is filed as functional. In outline: (§1)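 HNE (0.1–2.0 μM) in 0.1 M Hepes, 0.5 M NaCl, pH 7.5, 25 °C, was incubated with inhibitor added from Me2SO (final 8–12% v/v). Timed aliquots were diluted 40–200-fold into MeO-Suc-Ala-Ala-Pro-Val-NA (0.1–0.125 mM), and residual activity was read at 410 nm. kobs came from ln(vt/v0) vs time and is reported as kobs/[I]. Very fast cases are lower limits.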

The target in test [2] is Pancreatic elastase (Sus scrofa) (UniProt P08419+P00772). Description: Inactivation of porcine pancreatic elastase (PPE) expressed as rate constant. It is filed as functional. In outline:
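PPE (0.1–2.0 μM) was incubated with inhibitor in 0.1 M Hepes, 0.5 M NaCl, pH 7.5, at 25 °C; inhibitor was added in Me2SO to a final 8–12% v/v. Aliquots taken over time were diluted 40–200-fold into Suc-Ala-Ala-Ala-NA (0.6–1.2 mM), with 4-nitroanilide release followed at 410 nm. First-order kobs came from ln(vt/v0) vs time and is given as kobs/[I].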

Test [3] deals with T1, Neutrophil elastase (Homo sapiens). Description: Inactivation of human leukocyte (neutrophil) elastase(HLE)(HNE) as rate constant. Put shortly: as §1
The subject of test [4] is Pancreatic elastase (Sus scrofa). Description: Compound was tested for the inactivation of porcine pancreatic elastase(PPE) expressed as rate constant.
Test [5] addresses T1, Neutrophil elastase (Homo sapiens). Kind of test: Compound was tested for the inactivation of human leukocyte (neutrophil) elastase(HLE)(HNE) expressed as rate constant. The class given is functional. In outline:
as §1

Molecules are shown by their SMILES.

In the case of `COc1oc(=O)c2cc(NC(=O)C(CC(C)C)NS(=O)(=O)c3ccc(C)cc3)ccc2c1Cl` (centres undefined), the kobs/[I] (second-order inactivation rate constant) in test [1] was found to be 54000 M⁻¹ s⁻¹. Besides, the second-order inactivation rate constant (kobs/[I]) in test [2] came out at 6300 M⁻¹ s⁻¹.
In the same order, the values of `COc1oc(=O)c2cc(NC(=O)Nc3ccccc3)ccc2c1Cl` are 49000 M⁻¹ s⁻¹ and 7300 M⁻¹ s⁻¹.
Regarding `COc1oc(=O)c2cc(NC(=O)Oc3ccccc3)ccc2c1Cl`, in test [3], the k obs / 1 is 13000 M⁻¹ s⁻¹. Further, the second-order inactivation rate constant (kobs/[I]) in test [2] was found to be 850 M⁻¹ s⁻¹. For the same molecule, in test [4], the [I] came out at 8.8 µM.
For `COc1oc(=O)c2cc(NC(=O)C(c3ccccc3)c3ccccc3)ccc2c1Cl`, the kobs/[I] (second-order inactivation rate constant) in test [1] worked out at 52000 M⁻¹ s⁻¹. The molecule also came in with a second-order inactivation rate constant (kobs/[I]) in test [2] of 20 M⁻¹ s⁻¹.
In the same order, the values of `COc1oc(=O)c2cc(NC(=O)CC(c3ccccc3)c3ccccc3)ccc2c1Cl` are 130000 M⁻¹ s⁻¹ and 2400 M⁻¹ s⁻¹.
For `COc1oc(=O)c2cc(NC(=O)CCCC(=O)O)ccc2c1Cl`, in test [1], the kobs/[I] (second-order inactivation rate constant) amounted to 51000 M⁻¹ s⁻¹. The molecule also had a second-order inactivation rate constant (kobs/[I]) in test [2] of 900 M⁻¹ s⁻¹.
`CCOC(=O)Nc1ccc2c(Cl)c(OC)oc(=O)c2c1` came in with a kobs/[I] (second-order inactivation rate constant) in test [1] of 47000 M⁻¹ s⁻¹. The second-order inactivation rate constant (kobs/[I]) in test [2] amounted to 2000 M⁻¹ s⁻¹.
In turn, `COc1oc(=O)c2cc(NC(=O)CCC(=O)O)ccc2c1Cl` returned a kobs/[I] (second-order inactivation rate constant) in test [1] of 9500 M⁻¹ s⁻¹. In addition, the second-order inactivation rate constant (kobs/[I]) in test [2] was found to be 900 M⁻¹ s⁻¹.
On to `COc1oc(=O)c2cc(N=C=O)ccc2c1Cl`, for which the k obs / 1 in test [5] worked out at 9200 M⁻¹ s⁻¹. This molecule displayed a second-order inactivation rate constant (kobs/[I]) in test [2] of 650 M⁻¹ s⁻¹. In test [4], this molecule gave a [I] of 8.3 µM.
As for `COc1oc(=O)c2cc(NC(=O)C(NS(=O)(=O)c3ccc(C)cc3)C(C)C)ccc2c1Cl` (centres undefined), the kobs/[I] (second-order inactivation rate constant) in test [1] amounted to 36000 M⁻¹ s⁻¹. This molecule displayed a second-order inactivation rate constant (kobs/[I]) in test [2] of 1300 M⁻¹ s⁻¹.
As for `COc1oc(=O)c2cc(NC(=O)OCC3c4ccccc4-c4ccccc43)ccc2c1Cl`, the k obs / 1 in test [5] turned out to be 10000 M⁻¹ s⁻¹. Moreover, the second-order inactivation rate constant (kobs/[I]) in test [2] is 20 M⁻¹ s⁻¹. The same molecule gave a [I] in test [4] of 600 µM.
As to `COc1oc(=O)c2cc(NC(=O)Cc3ccccc3)ccc2c1Cl`, the kobs/[I] (second-order inactivation rate constant) in test [1] worked out at 37000 M⁻¹ s⁻¹. The same molecule showed a second-order inactivation rate constant (kobs/[I]) in test [2] of 2000 M⁻¹ s⁻¹.
In test [1], `COc1oc(=O)c2cc(NC(=O)CC(CC(=O)O)c3ccccc3)ccc2c1Cl` (centres undefined) gave a kobs/[I] (second-order inactivation rate constant) of 66000 M⁻¹ s⁻¹. This molecule gave a second-order inactivation rate constant (kobs/[I]) in test [2] of 100 M⁻¹ s⁻¹.
Take `COc1oc(=O)c2cc(NC(=O)C(Cc3ccccc3)NS(=O)(=O)c3ccc(C)cc3)ccc2c1Cl` (centres undefined): the kobs/[I] (second-order inactivation rate constant) in test [1] is 200000 M⁻¹ s⁻¹. This molecule also came in with a second-order inactivation rate constant (kobs/[I]) in test [2] of 6500 M⁻¹ s⁻¹.
`COc1oc(=O)c2cc(NC(=O)N(CCc3ccccc3)Cc3ccccc3)ccc2c1Cl`: the kobs/[I] (second-order inactivation rate constant) in test [1] is 12000 M⁻¹ s⁻¹. In addition, the second-order inactivation rate constant (kobs/[I]) in test [2] was 17 M⁻¹ s⁻¹.
Molecule `COC(=O)CCCC(=O)Nc1ccc2c(Cl)c(OC)oc(=O)c2c1` had a kobs/[I] (second-order inactivation rate constant) in test [1] of 54000 M⁻¹ s⁻¹. In test [2], this molecule registered a second-order inactivation rate constant (kobs/[I]) of 2800 M⁻¹ s⁻¹.
`COc1oc(=O)c2cc(NC(=O)OCc3ccccc3)ccc2c1Cl` returned a kobs/[I] (second-order inactivation rate constant) in test [1] of 71000 M⁻¹ s⁻¹. For the same molecule, the second-order inactivation rate constant (kobs/[I]) in test [2] amounted to 260 M⁻¹ s⁻¹.
Molecule `COc1oc(=O)c2cc(NC(=O)C(C)NS(=O)(=O)c3ccc(C)cc3)ccc2c1Cl` (centres undefined) registered a kobs/[I] (second-order inactivation rate constant) in test [1] of 55000 M⁻¹ s⁻¹. This molecule showed a second-order inactivation rate constant (kobs/[I]) in test [2] of 2500 M⁻¹ s⁻¹.
With `COc1oc(=O)c2cc(NC(C)=O)ccc2c1Cl`, the kobs/[I] (second-order inactivation rate constant) in test [1] was determined as 30000 M⁻¹ s⁻¹. For the same molecule, the second-order inactivation rate constant (kobs/[I]) in test [2] is 2300 M⁻¹ s⁻¹.
`COC(=O)c1ccccc1C(=O)Nc1ccc2c(Cl)c(OC)oc(=O)c2c1` registered a second-order inactivation rate constant (kobs/[I]) in test [2] of 7100 M⁻¹ s⁻¹.
Molecule `COc1oc(=O)c2cc(NC(=O)c3ccccc3C(=O)O)ccc2c1Cl` returned a kobs/[I] (second-order inactivation rate constant) in test [1] of 52000 M⁻¹ s⁻¹. In test [2], this molecule displayed a second-order inactivation rate constant (kobs/[I]) of 2700 M⁻¹ s⁻¹.
In test [1], `COc1oc(=O)c2cc(NC(=O)CCc3ccccc3)ccc2c1Cl` came in with a kobs/[I] (second-order inactivation rate constant) of 66000 M⁻¹ s⁻¹. Besides, the second-order inactivation rate constant (kobs/[I]) in test [2] stood at 3100 M⁻¹ s⁻¹.
As to `COC(=O)Nc1cccc(C(=O)Nc2ccc3c(Cl)c(OC)oc(=O)c3c2)c1`, the kobs/[I] (second-order inactivation rate constant) in test [1] came out at 100000 M⁻¹ s⁻¹. Also, the second-order inactivation rate constant (kobs/[I]) in test [2] was 2500 M⁻¹ s⁻¹.
In turn, `COc1oc(=O)c2cc(NC(=O)C(F)(F)C(F)(F)C(F)(F)F)ccc2c1Cl` came in with a kobs/[I] (second-order inactivation rate constant) in test [1] of 47000 M⁻¹ s⁻¹. The second-order inactivation rate constant (kobs/[I]) in test [2] came to 1100 M⁻¹ s⁻¹.
Consider `COC(=O)CCC(=O)Nc1ccc2c(Cl)c(OC)oc(=O)c2c1`, for which the kobs/[I] (second-order inactivation rate constant) in test [1] is 43000 M⁻¹ s⁻¹. Moreover, the second-order inactivation rate constant (kobs/[I]) in test [2] came out at 2200 M⁻¹ s⁻¹.
In the case of `COc1oc(=O)c2cc(NC(=O)C(NS(=O)(=O)c3ccc(C)cc3)c3ccccc3)ccc2c1Cl` (centres undefined), the kobs/[I] (second-order inactivation rate constant) in test [1] was 84000 M⁻¹ s⁻¹. This molecule also showed a second-order inactivation rate constant (kobs/[I]) in test [2] of 1500 M⁻¹ s⁻¹.
